Activity calls are given as the source filed them. The rule behind the calls is not given here.

The nature of data set [1]: Cytotoxicity against Sprague-Dawley rat Cerebral cortex neuron assessed as cell viability at 0.1 uM incubated for 24 hrs by MTT assay relative to control. It is filed as tissue-based. To be noted: cerebral cortex neurons, read-out: Activity. A digest of the protocol: (§1)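 Primary fetal rat cortical neurons, matured 8 days, treated 24 h at 37 °C with compound (0.1–100 µM; 0.5% DMSO or water vehicle). MTT 0.7 mg/ml was then added for 30 min at 37 °C, and formazan was extracted with isopropanol/formic acid (95:5) and read at 560 nm. Untreated control was set as 100% viability. Four independent experiments.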
(Tetrazolium assays rely on reduction of a dye to a coloured formazan, in cell work by metabolically active cells.)

A short description of data set [2]: Cytotoxicity against Sprague-Dawley rat Cerebral cortex neuron assessed as cell viability at 1 uM incubated for 24 hrs by MTT assay relative to control. It is filed as tissue-based. The following applies: cerebral cortex neurons, read-out: Activity. A digest of the protocol: as §1
The nature of data set [3]: Cytotoxicity against Sprague-Dawley rat Cerebral cortex neuron assessed as cell viability at 10 uM incubated for 24 hrs by MTT assay relative to control. Format: tissue-based. The following applies: cerebral cortex neurons, read-out: Activity. A digest of the protocol:
as §1

The nature of data set [4]: Cytotoxicity against Sprague-Dawley rat Cerebral cortex neuron assessed as cell viability at 25 uM incubated for 24 hrs by MTT assay relative to control. It is filed as tissue-based. The following applies: cerebral cortex neurons, read-out: Activity. A digest of the protocol:
as §1

Data set [5] can be described thus: Cytotoxicity against rat Sprague-Dawley Cerebral cortex neuron assessed as cell viability at 50 uM incubated for 24 hrs by MTT assay relative to control. It is filed as tissue-based. To be noted: cerebral cortex neurons, read-out: Activity. A digest of the protocol:
as §1

Data set [6] can be described thus: Cytotoxicity against Sprague-Dawley rat Cerebral cortex neuron assessed as cell viability at 100 uM incubated for 24 hrs by MTT assay relative to control. To be noted: cerebral cortex neurons, read-out: Activity. It is filed as tissue-based. A digest of the protocol: as §1
A short description of data set [7]: Cytotoxicity against Sprague-Dawley rat Cerebral cortex neuron assessed as LDH activity at 0.1 uM incubated for 24 hrs by LDH assay (reference value: […]). It is filed as tissue-based. The procedure, abridged:
(§2)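 Primary fetal rat cortical neurons, matured 8 days on poly-D-lysine, exposed 24 h at 37 °C to compound (0.1–100 µM; DMSO 0.5% or water vehicle). LDH released into 100 µl culture medium was measured by kit as the rate of NAD+ reduction (absorbance increase at 490 nm). Positive control was mitomycin C. Four independent experiments.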

Data set [8] is described as follows: Cytotoxicity against Sprague-Dawley rat Cerebral cortex neuron assessed as LDH activity at 1 uM incubated for 24 hrs by LDH assay (reference value: […]). It is filed as tissue-based. The procedure, abridged:
as §2

Data set [9] in a line: Cytotoxicity against Sprague-Dawley rat Cerebral cortex neuron assessed as LDH activity at 10 uM incubated for 24 hrs by LDH assay. Format: tissue-based. The procedure, abridged: as §2
Data set [10] is described as follows: Cytotoxicity against Sprague-Dawley rat Cerebral cortex neuron assessed as LDH activity at 25 uM incubated for 24 hrs by LDH assay (reference value: […]). Format: tissue-based. The procedure, abridged:
as §2

Data set [11] can be described thus: Cytotoxicity against Sprague-Dawley rat Cerebral cortex neuron assessed as LDH activity at 50 uM incubated for 24 hrs by LDH assay (reference value: […]). Format: tissue-based. A digest of the protocol:
as §2

Data set [12] is described as follows: Cytotoxicity against Sprague-Dawley rat Cerebral cortex neuron assessed as LDH activity at 100 uM incubated for 24 hrs by LDH assay (reference value: […]). Format: tissue-based. The procedure, abridged: as §2
A short description of data set [13]: Antioxidant activity in Sprague-Dawley rat Cerebral cortex neuron assessed as total antioxidant capacity by measuring trolox equivalents at 0.1 uM after 24 hrs. Format: functional. The procedure, abridged:
(§3)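 Primary cerebral cortex neurons from rat fetuses, grown on poly-D-lysine in neurobasal medium with fetal calf serum (5% CO2, 37 °C), tested after 8 days in culture. Compounds in DMSO (0.5%) or sterile water were added and incubated 24 h at 37 °C. Cells were washed in ice-cold PBS and homogenized in 0.9% saline. Intracellular TAC (Trolox equiv.) and TOS (H2O2 equiv.) were read by kit. Ascorbic acid 10 µM (TAC) and H2O2 25 µM (TOS) served as positive controls. Four independent experiments.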

Data set [14] can be described thus: Antioxidant activity in Sprague-Dawley rat Cerebral cortex neuron assessed as total antioxidant capacity by measuring trolox equivalents at 1 uM after 24 hrs. It is filed as functional. The procedure, abridged: as §3
A short description of data set [15]: Antioxidant activity in Sprague-Dawley rat Cerebral cortex neuron assessed as total antioxidant capacity by measuring trolox equivalents at 10 uM after 24 hrs. It is filed as functional. The procedure, abridged:
as §3

Data set [16] is described as follows: Antioxidant activity in Sprague-Dawley rat Cerebral cortex neuron assessed as total antioxidant capacity by measuring trolox equivalents at 25 uM after 24 hrs. It is filed as functional. The procedure, abridged:
as §3

Data set [17] can be described thus: Antioxidant activity in Sprague-Dawley rat Cerebral cortex neuron assessed as total antioxidant capacity by measuring trolox equivalents at 50 uM after 24 hrs. It is filed as functional. A digest of the protocol:
as §3

The nature of data set [18]: Antioxidant activity in Sprague-Dawley rat Cerebral cortex neuron assessed as total antioxidant capacity by measuring trolox equivalents at 100 uM after 24 hrs. Format: functional. The procedure, abridged:
as §3

A short description of data set [19]: Antioxidant activity in Sprague-Dawley rat Cerebral cortex neuron assessed as total oxidative stress level by measuring H2O2 equivalents at 0.1 uM after 24 hrs (reference value: 2.3 +/- 0.3 umol/L). Format: functional. The procedure, abridged: as §3
Data set [20] in a line: Antioxidant activity in Sprague-Dawley rat Cerebral cortex neuron assessed as total oxidative stress level by measuring H2O2 equivalents at 1 uM after 24 hrs (reference value: 2.3 +/- 0.3 umol/L). It is filed as functional. The procedure, abridged:
as §3

A short description of data set [21]: Antioxidant activity in Sprague-Dawley rat Cerebral cortex neuron assessed as total oxidative stress level by measuring H2O2 equivalents at 10 uM after 24 hrs (reference value: 2.3 +/- 0.3 umol/L). It is filed as functional. The procedure, abridged: as §3
Data set [22] in a line: Antioxidant activity in Sprague-Dawley rat Cerebral cortex neuron assessed as total oxidative stress level by measuring H2O2 equivalents at 25 uM after 24 hrs (reference value: 2.3 +/- 0.3 umol/L). It is filed as functional. A digest of the protocol:
as §3

The nature of data set [23]: Antioxidant activity in Sprague-Dawley rat Cerebral cortex neuron assessed as total oxidative stress level by measuring H2O2 equivalents at 50 uM after 24 hrs (reference value: 2.3 +/- 0.3 umol/L). It is filed as functional. A digest of the protocol:
as §3

Data set [24] in a line: Antioxidant activity in Sprague-Dawley rat Cerebral cortex neuron assessed as total oxidative stress level by measuring H2O2 equivalents at 100 uM after 24 hrs (reference value: 2.3 +/- 0.3 umol/L). Format: functional. A digest of the protocol: as §3
Data set [25] deals with Sigma non-opioid intracellular receptor 1 (Cavia porcellus, UniProt Q60492). The data set can be described thus: Displacement of [3H]-(+)-pentazocine from sigma1 receptor in guinea pig brain membrane incubated for 150 mins by liquid scintillation counting method. It is filed as cell membranes. A digest of the protocol:
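Guinea pig brain membranes (500 µg protein) in 50 mM Tris-HCl pH 7.4 with 3 nM [3H]-(+)-pentazocine. […] Incubated 150 min at 37 °C, then filtered on PEI-soaked GF/B filters and counted by scintillation. Ki obtained by EBDA/LIGAND; three determinations.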
A general note: Loss of bound radioactivity is the signal in a displacement assay; it reports binding, not function.

Data set [26] can be described thus: Displacement of [3H]-DTG from Sigma 2 receptor in guinea pig brain membrane incubated for 120 mins in presence of sigma1 blocker (+)-SKF-10047 by liquid scintillation counting method. It is filed as cell membranes, Cavia porcellus.
The species named for data set [27] is Cavia porcellus. The data set can be described thus: Selectivity ratio of Ki for displacement of [3H]-DTG from sigma2 receptor in guinea pig brain membrane to Ki for displacement of [3H]-(+)-pentazocine from sigma1 receptor in guinea pig brain membrane. Format: cell membranes.
Data set [28] has as its system Mus musculus. The data set can be described thus: In vivo agonist activity at sigma 1 receptor in Swiss […] mouse assessed as modulation of morphine-induced analgesic effect by measuring tail flick latency at 1 mg/kg, ip measured after 90 mins by radiant heat tail-flick method. Format: functional, organism-based.
For data set [29], the system named is Mus musculus. The data set can be described thus: In vivo agonist activity at sigma 1 receptor in Swiss […] mouse assessed as modulation of morphine-induced analgesic effect by measuring tail flick latency at 1 mg/kg, ip preincubated for 45 mins followed by morphine treatment after 90 mins by radiant heat tail-flick method. Format: functional, organism-based. The following applies: time 135.0 min. For orientation: Hot-plate and tail-flick tests time the reaction to a heat stimulus.

Chain of Sigma non-opioid intracellular receptor 1 (Q60492 whole entry): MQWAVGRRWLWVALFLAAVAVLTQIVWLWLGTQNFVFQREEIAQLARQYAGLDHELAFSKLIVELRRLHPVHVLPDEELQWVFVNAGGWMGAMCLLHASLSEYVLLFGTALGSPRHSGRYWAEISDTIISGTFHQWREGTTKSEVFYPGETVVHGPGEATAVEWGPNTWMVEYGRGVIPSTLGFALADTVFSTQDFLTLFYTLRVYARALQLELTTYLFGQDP

For the molecule `O=C(O)CCCC[C@@H]1CCSS1` [THIOCTIC ACID], the viability at 24 h, 0.1 µM in [1] stood at 98.6%. Besides, in [2], the viability at 24 h, 1 µM was found to be 97.9%. In data set [3], the viability at 24 h, 10 µM was determined as 98.1%. In data set [4], the viability at 24 h, 25 µM stood at 97.2%. For the same molecule, the viability at 24 h, 50 µM in data set [5] worked out at 96.4%. The viability at 24 h, 100 µM in [6] amounted to 95.9%. The Activity was 0.27 mU/ml in [7]; 0.28 mU/ml in data set [8]; 0.28 mU/ml in data set [9]; 0.27 mU/ml in data set [10]; 0.29 mU/ml in data set [11]; 0.29 mU/ml in [12]. Besides, the Activity in [19] amounted to 0.4 µmol/L; in data set [20], 0.5 µmol/L; in [21], 0.4 µmol/L; in data set [22] it was 0.4 µmol/L; in [23], 0.5 µmol/L; in [24], 0.5 µmol/L. Also, the TAC in [13] was determined as 10.7 mmol/L; in data set [14] it was 10.5 mmol/L; in data set [15], 10.9 mmol/L; in data set [16], 11.2 mmol/L; in data set [17], 12.1 mmol/L; in data set [18], 13.5 mmol/L.
A word on the Ki: it is the equilibrium dissociation constant of an inhibitor or competing ligand from its target. In the case of `O=C(CCCC[C@@H]1CCSS1)OC1CCN(Cc2ccccc2)CC1`, the figures for the Ki in data set [25] and in data set [26] were 17.7 nM and 1870 nM, respectively. Further, the Ratio Ki in data set [27] amounted to 106. Moreover, the outcome in [28] was inactive. For the same molecule, the result in data set [29] was Active. The viability at 24 h, 0.1 µM in [1] turned out to be 100%. Moreover, the viability at 24 h, 1 µM in [2] turned out to be 98.7%. Moreover, in data set [3], the viability at 24 h, 10 µM is 96.4%. Besides, the viability at 24 h, 25 µM in [4] was determined as 96.6%. The viability at 24 h, 50 µM in data set [5] amounted to 97.4%. In addition, the viability at 24 h, 100 µM in data set [6] was 96.2%. For the same molecule, the Activity amounted to 0.3 mU/ml in data set [7]; 0.28 mU/ml in [8]; 0.3 mU/ml in data set [9]; 0.32 mU/ml in [10]; 0.34 mU/ml in data set [11]; 0.32 mU/ml in data set [12]. In addition, the Activity worked out at 0.4 µmol/L in [19]; 0.4 µmol/L in [20]; 0.4 µmol/L in data set [21]; 0.5 µmol/L in [22]; 0.5 µmol/L in [23]; 0.5 µmol/L in [24]. Besides, the TAC in data set [13] was 10.9 mmol/L; in data set [14], 10.7 mmol/L; in data set [15] it was 10.9 mmol/L; in data set [16], 11.3 mmol/L; in data set [17] it was 10.9 mmol/L; in data set [18] it was 11 mmol/L.
For the molecule `CO[C@@]12[C@H](COC(N)=O)C3=C(C(=O)C(C)=C(N)C3=O)N1C[C@@H]1N[C@@H]12` [MITOMYCIN], in data set [3], the viability at 24 h, 10 µM is 46.1%. Besides, in data set [9], the Activity was determined as 2.23 mU/ml.
For the molecule `O=C(CCCC[C@@H]1CCSS1)N1CCN(Cc2ccccc2)CC1`, the Ki in data set [25] stood at 6.1 nM; in [26], 1240 nM. In addition, the Ratio Ki in [27] turned out to be 204. Moreover, in [1], the viability at 24 h, 0.1 µM amounted to 98.5%. For the same molecule, the viability at 24 h, 1 µM in data set [2] worked out at 98.7%. Besides, in data set [3], the viability at 24 h, 10 µM was 96.5%. Moreover, the viability at 24 h, 25 µM in [4] came to 96.6%. Besides, in [5], the viability at 24 h, 50 µM is 95.7%. For the same molecule, the viability at 24 h, 100 µM in data set [6] was 95.8%. For the same molecule, the Activity in data set [7] stood at 0.3 mU/ml; in [8], 0.32 mU/ml; in [9], 0.32 mU/ml; in data set [10] it was 0.3 mU/ml; in data set [11], 0.3 mU/ml; in data set [12], 0.32 mU/ml. Besides, the Activity in data set [19] came to 0.5 µmol/L; in data set [20], 0.5 µmol/L; in data set [21], 0.4 µmol/L; in data set [22] it was 0.4 µmol/L; in [23], 0.4 µmol/L; in data set [24] it was 0.5 µmol/L. Moreover, the TAC in data set [13] is 10.2 mmol/L; in data set [14], 10.5 mmol/L; in data set [15] it was 10.8 mmol/L; in data set [16], 13 mmol/L; in data set [17] it was 12.8 mmol/L; in data set [18], 11.2 mmol/L.
Turning to `O=C1O[C@H]([C@@H](O)CO)C(O)=C1O` [ASCORBIC ACID], in data set [15], the TAC came to 26.9 mmol/L.
